Experimental findings from ChEMBL document CHEMBL2069268, “Opioid activity of spinally selective analogues of N-naphthoyl-β-naltrexamine in HEK-293 cells and mice” (J Med Chem, 2012) are described below.

Calls of active or inactive are those of the source. Bounds are passed on as bounds.

Data set [1] concerns the target Opioid receptors; mu & kappa (Homo sapiens) (UniProt P41145+P35372). The experiment in a line: Agonist activity at human mu-kappa opioid receptor expressed in HEK cells assessed as induction of intracellular calcium release by FLIPR assay. The data set is classed as functional, cell-based. The settings on record: HEK293. The essentials: (§1)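 HEK-293 cells stably carrying chimeric Δ6-Gαqi4-myr (zeocin selection, DMEM+10% FBS, 37 °C, 10% CO2) transiently transfected with opioid receptor DNA (200 ng/20,000 cells); seeded 24 h later; day 3 loaded with Ca2+ dye 60 min at 37 °C. After 30 s equilibration, ligand added over a concentration range; fluorescence read; ΔRFU (max−min) per concentration fitted by nonlinear regression; peak effect recorded; ≥3 independent runs, 4 internal replicates.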
For orientation: Calcium flux is commonly read through the fluorescence of an indicator in the cells.

For data set [2], the target named is Opioid receptors; delta & kappa (Homo sapiens) (UniProt P41145+P41143). The experiment in a line: Agonist activity at human delta-kappa opioid receptor expressed in HEK cells assessed as induction of intracellular calcium release by FLIPR assay. The format is functional, cell-based. The following applies: HEK293. The method in brief:
as §1

In data set [3] the test system is Mus musculus. The data set is described as follows: Toxicity in intracerebroventricular dosed ICR-CD1 mouse assessed as dose tolerance after 24 hrs. The following applies: in vivo, icv_or_intrathecal. The format is organism-based. The essentials: (§2)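 Acute 24 h tolerance in male ICR-CD1 mice by i.c.v. or i.t. route: highest (ED80–90) dose of the day-1 dose-response curve repeated on the same mice 24 h later; tail-flick %MPE compared between days; no significant difference taken as not tolerant.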

Data set [4] deals with Mus musculus. The data set is described as follows: Antinociceptive effect in intrathecally dosed ICR-CD1 mouse by tail flick test. The format is functional. The method in brief: (§3)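 Male ICR-CD1 mice (17–25 g), conscious, dosed intrathecally in 5 μl (10% DMSO stock diluted to ≤1% DMSO). Radiant-heat tail-flick; %MPE = (test−control)/(10−control)×100 with 10 s cutoff. Peak antinociception located by time course at 10, 20, 30, 60 min. ≥3 groups of 8–10 mice per curve, mice used once; ED50 with 95% CI by nonlinear regression.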
A general note: Thermal pain tests record how soon the animal reacts.

The test system of data set [5] is Mus musculus. The experiment in a line: Antinociceptive effect in intracerebroventricular dosed ICR-CD1 mouse by tail flick test. The format is functional. The method in brief:
(§4)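 Male ICR-CD1 mice (17–25 g), conscious, given compound i.c.v. in 5 μl (stock in 10% DMSO, diluted to ≤1% DMSO). Radiant-heat tail-flick latency, 10 s cutoff; %MPE = (test−control)/(10−control)×100. Peak time from time course at 10, 20, 30, 60 min. ≥3 groups of 8–10 mice per dose-response curve, each mouse used once; ED50 with 95% CI by nonlinear regression.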

For data set [6], the system named is Mus musculus. The experiment in a line: Antinociceptive effect in intrathecally dosed ICR-CD1 mouse assessed as peak time effect by tail flick test. The format is functional. The method in brief: as §3
In data set [7] the test system is Mus musculus. The data set is described as follows: Antinociceptive effect in intracerebroventricular dosed ICR-CD1 mouse assessed as peak time effect by tail flick test. The data set is classed as functional. The method in brief: as §4
For data set [8], the system named is Mus musculus. The experiment in a line: Toxicity in intrathecally dosed ICR-CD1 mouse assessed as dose tolerance after 24 hrs. The format is organism-based. The settings on record: in vivo, icv_or_intrathecal. The method in brief:
as §2

For data set [9], the target named is Delta-type opioid receptor (Homo sapiens) (UniProt P41143). The experiment in a line: Agonist activity at human delta opioid receptor expressed in HEK cells assessed as induction of intracellular calcium release by FLIPR assay. The data set is classed as functional, cell-based. The following applies: HEK293. The essentials:
as §1

The subject of data set [10] is Mus musculus. The experiment in a line: Antinociceptive effect in intrathecally dosed wild type ICR-CD1 mouse after 20 mins in presence of NTI. The format is functional. The essentials: (§5)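 Wild-type male ICR-CD1 mice dosed intrathecally in 5 μl (≤1% DMSO) with antagonist timed to peak with agonist: NTI 5 nmol/mouse or nor-BNI 2.5 nmol/mouse, each 20 min peak time.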

Data set [11] deals with Mus musculus. The experiment in a line: Antinociceptive effect in intrathecally dosed wild type ICR-CD1 mouse after 20 mins in presence of nor-BNI. The data set is classed as functional. The essentials:
as §5

The test system of data set [12] is Mus musculus. The data set is described as follows: Antinociceptive effect in intrathecally dosed MOR-KO mouse. The format is functional, organism-based. The essentials:
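MOR-KO mice, 13–15 weeks old, equal males and females, eight per group, given compound intrathecally in 5 μl (≤1% DMSO); antinociception scored by radiant-heat tail-flick as %MPE with 10 s cutoff.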

Data set [13] concerns the target Opioid receptors; mu & delta (Homo sapiens) (UniProt P41143+P35372). The experiment in a line: Agonist activity at human mu-delta opioid receptor expressed in HEK cells assessed as induction of intracellular calcium release by FLIPR assay. The data set is classed as functional, cell-based. The following applies: HEK293. The essentials:
as §1

Chain of Delta-type opioid receptor (Homo sapiens) (P41143 whole entry): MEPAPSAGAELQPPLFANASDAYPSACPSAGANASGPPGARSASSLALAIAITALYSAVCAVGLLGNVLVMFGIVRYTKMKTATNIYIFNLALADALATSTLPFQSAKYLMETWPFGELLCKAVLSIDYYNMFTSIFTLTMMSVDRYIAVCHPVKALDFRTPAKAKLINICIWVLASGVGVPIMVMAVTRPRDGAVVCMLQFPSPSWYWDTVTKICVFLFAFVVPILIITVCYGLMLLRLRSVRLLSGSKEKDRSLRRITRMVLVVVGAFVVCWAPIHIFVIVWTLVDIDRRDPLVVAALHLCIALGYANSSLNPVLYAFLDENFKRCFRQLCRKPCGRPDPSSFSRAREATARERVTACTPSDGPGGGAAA
Chain of Opioid receptors; mu & kappa (Homo sapiens) (P35372 whole entry, looked up): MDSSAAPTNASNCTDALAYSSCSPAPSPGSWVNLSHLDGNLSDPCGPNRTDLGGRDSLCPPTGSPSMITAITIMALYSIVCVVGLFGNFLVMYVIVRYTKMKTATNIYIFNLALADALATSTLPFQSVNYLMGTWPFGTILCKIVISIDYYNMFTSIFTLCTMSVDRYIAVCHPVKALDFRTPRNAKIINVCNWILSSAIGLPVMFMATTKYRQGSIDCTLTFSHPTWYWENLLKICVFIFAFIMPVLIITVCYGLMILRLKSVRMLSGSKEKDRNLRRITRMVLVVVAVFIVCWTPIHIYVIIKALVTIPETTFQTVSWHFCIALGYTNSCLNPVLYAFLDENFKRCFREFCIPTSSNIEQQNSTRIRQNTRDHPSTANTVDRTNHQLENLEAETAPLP
Chain of Opioid receptors; mu & kappa (Homo sapiens) (P41145 whole entry, looked up): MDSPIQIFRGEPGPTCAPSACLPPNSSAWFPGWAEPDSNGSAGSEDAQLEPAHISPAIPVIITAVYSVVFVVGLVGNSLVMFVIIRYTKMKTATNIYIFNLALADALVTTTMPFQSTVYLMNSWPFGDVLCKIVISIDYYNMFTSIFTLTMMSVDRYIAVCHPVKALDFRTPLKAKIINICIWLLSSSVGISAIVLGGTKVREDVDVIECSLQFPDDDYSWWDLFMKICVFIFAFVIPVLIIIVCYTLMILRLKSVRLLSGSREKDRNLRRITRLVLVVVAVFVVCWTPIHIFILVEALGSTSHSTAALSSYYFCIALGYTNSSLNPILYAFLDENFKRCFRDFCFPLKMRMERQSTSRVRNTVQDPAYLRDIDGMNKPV
Chain of Opioid receptors; mu & delta (Homo sapiens) (P35372 whole entry, looked up): as the sequence (P35372 whole entry, looked up) above
Chain of Opioid receptors; mu & delta (Homo sapiens) (P41143 whole entry, looked up): as the sequence (P41143 whole entry) above
Chain of Opioid receptors; delta & kappa (Homo sapiens) (P41143 whole entry, looked up): as the sequence (P41143 whole entry) above
Chain of Opioid receptors; delta & kappa (Homo sapiens) (P41145 whole entry, looked up): as the sequence (P41145 whole entry, looked up) above

As to `O=C(N[C@@H]1CC[C@@]2(O)[C@H]3Cc4ccc(O)c5c4[C@@]2(CCN3CC2CC2)[C@H]1O5)c1cccc2ccccc12`, the outcome in data set [1] and in [2] was Active. In addition, the Activity result in data set [3] is on record as “Toxic”. For the same compound, in data set [4], the ED50 amounted to 20.9 pmol. In addition, the MPE result in [5] is listed as “<=60%”.
Regarding `O=C(N[C@H]1CC[C@@]2(O)[C@H]3Cc4ccc(O)c5c4[C@@]2(CCN3CC2CC2)[C@H]1O5)c1ccc2ccccc2c1`, the result in [1] was inactive. Further, the MPE entry in data set [4] and in [5] was “<=60%” in each case.
As to `Cl.O=C(N[C@@H]1CC[C@@]2(O)[C@H]3Cc4ccc(O)c5c4[C@@]2(CCN3CC2CC2)[C@H]1O5)c1ccc2ccccc2c1`, in [1], the result was Active. Besides, the Time in [6] was determined as 5 min; in data set [7] it was 20 min. Besides, the Activity entry was “Non-toxic” in data set [8] and “Toxic” in data set [3]. Besides, the results for the ED50 in [4] and in data set [5] were 18.7 pmol and 2060 pmol, respectively.
In the case of `COc1ccc2cc(C(=O)N[C@@H]3CC[C@@]4(O)[C@H]5Cc6ccc(O)c7c6[C@@]4(CCN5CC4CC4)[C@H]3O7)ccc2c1`, the Time in data set [6] came out at 5 min; in data set [7], 10 min. For the same compound, the MPE result in data set [4] and in data set [5] was “<=60%” each time.
`CN(C(=O)c1ccc2ccccc2c1)[C@@H]1CC[C@@]2(O)[C@H]3Cc4ccc(O)c5c4[C@@]2(CCN3CC2CC2)[C@H]1O5`: in [9], the outcome was Active. In data set [1], the outcome was inactive. Further, the MPE entry in [4] and in data set [5] was “<=60%” each time.
As for `O=C(N[C@@H]1CC[C@@]2(O)[C@H]3Cc4ccc(O)c5c4[C@@]2(CCN3CC2CC2)[C@H]1O5)c1cccc2ncccc12`, the result in data set [9] was inactive. The MPE entry in [4] and in data set [5] was “<=60%” each time.
Take `O=C(N[C@@H]1CC[C@@]2(O)[C@H]3Cc4ccc(O)c5c4[C@@]2(CCN3CC2CC2)[C@H]1O5)c1ccc2cc(F)ccc2c1`: the result in [9] was Active. In addition, the Time in data set [6] came to 20 min. Further, in [8], the Activity result was “Non-toxic”. In addition, the ED50 stood at 5 nmol in data set [10], 2.5 nmol in data set [11] and 81.1 pmol in [4]. Also, the result in data set [12] was inactive. Moreover, the MPE result in data set [5] is on record as “<=60%”.
As for `O=C(N[C@@H]1CC[C@@]2(O)[C@H]3Cc4ccc(O)c5c4[C@@]2(CCN3CC2CC2)[C@H]1O5)c1cnc2ccccc2n1`, the result in data set [9] was inactive. For the same compound, the outcome in [1] and in data set [13] was Active. Also, in [6], the Time is given as 5 min. For the same compound, in data set [8], the Activity result is reported as “Non-toxic”. Further, the results for the ED50 in [4] and in [5] were 50.8 pmol and 757.2 pmol, respectively.
With `COc1cc2ccccc2cc1C(=O)N[C@@H]1CC[C@@]2(O)[C@H]3Cc4ccc(O)c5c4[C@@]2(CCN3CC2CC2)[C@H]1O5`, the outcome in [9] was Active. In addition, the Time in data set [6] was 5 min. For the same compound, the Activity entry in data set [8] is on record as “Non-toxic”; in data set [3] it was “Toxic”. Besides, the values for the ED50 in [4] and in data set [5] were 115.1 pmol and 312.4 pmol, respectively.
On to `O=C(N[C@@H]1CC[C@@]2(O)[C@H]3Cc4ccc(O)c5c4[C@@]2(CCN3CC2CC2)[C@H]1O5)c1nccc2ccccc12`, for which the result in data set [9] was inactive. The outcome in [1] and in data set [13] was Active. Further, the Time in data set [6] is 20 min; in data set [7] it was 10 min. For the same compound, in data set [8], the Activity result is “Non-toxic”. The ED50 in data set [4] turned out to be 1408 pmol; in data set [5], 2070 pmol.
